Peptide text beside a SMILES is read from it.
Columns and labels:
nude mice = assay: In vivo safety assay; parameters: species or system mouse; conditions: 10 mg/kg or 20 mg/kg subcutaneously, 24 h after injection
In short: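 Twelve 6-week-old female athymic NU/NU nude mice were randomised into 3 groups of 4. Groups received 10 or 20 mg/kg test compound injected subcutaneously into the back skin. Serum was assayed for ALT, AST, urea, CREA and UA. Heart, liver, spleen, lung and kidney were examined histologically by H&E. Error bars are SD from 3 biological replicates.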

[1] = test system: mixed P. aeruginosa–S. aureus biofilms; assay: Clearance of established biofilm; format: cell-based, Pseudomonas aeruginosa + Staphylococcus aureus; conditions: concentrations <32 μM in PBS, 24 h, 37°C; crystal violet, 595 nm
In short: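 Preformed mixed P. aeruginosa–S. aureus biofilms were treated with the test compound, with gentamicin as comparator. Residual biomass was stained with crystal violet, and the solubilised dye was read spectrophotometrically at 595 nm. Results are expressed as biofilm percentage. The assay was run in both 96-well round-bottom plates and round-bottom tubes.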

NCCCC[C@H](NC(=O)[C@H](CCCCN)NC(=O)[C@H](Cc1c[nH]c2ccccc12)NC(=O)[C@H](CCCCN)NC(=O)[C@H](CCCCN)NC(=O)[C@H](Cc1c[nH]c2ccccc12)NC(=O)[C@@H](N)Cc1c[nH]c2ccccc12)C(=O)N[C@@H](Cc1c[nH]c2ccccc12)C(=O)N[C@@H](Cc1c[nH]c2ccccc12)C(N)=O [Peptide K6] (H-WWKKWKKWW-NH2)
Histological examination of heart, liver, spleen, kidneys, lungs (H&E) (nude mice): no abnormalities
Serum levels of ALT, AST, UA, urea and CREA (nude mice): within normal range

CNC(C)C1CCC(N)C(OC2C(N)CC(N)C(OC3OCC(C)(O)C(NC)C3O)C2O)O1 (stereo not drawn) [Gentamicin, gentamicin]
Effect on preestablished mixed biofilm [1]: little impact

From PMC9942841 (Proceedings of the National Academy of Sciences of the …, 2023)
